The list is not random: actives were taken first. Their share in the collection is about 3.5%.
MrgX1 PAM: allosterically activates human MrgX1 receptor signaling; MrgX1-HEK293, Fluo-4 calcium flux, FDSS; stronger effect = higher value; 310,000 compounds, 0.63% hits; B-score at 10 µM; Q96LB2;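 active = plate-corrected calcium response at least 3 library SD above typical, normal starting fluorescence, not activating the receptor alone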;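 also: compound read alongside a low EC10 to EC30 dose of BAM8-22 agonist; peak minus trough fluorescence over baseline measured at the second addition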
RGS4 pot: potentiators or activators of RGS4; HEK293 M3R/inducible RGS4, carbachol calcium flux Fluo4; stronger effect = lower value; B-score at 10 µM; 310,000 compounds, 0.92% hits;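 active = B-score of the integrated calcium signal more than 4 SD below the library mean, with starting fluorescence not abnormally high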;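 also: negative B-score means reduced calcium response which marks RGS4 activation or potentiation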
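System – HEK293 FlpIn-TREx cells, stable M3R, doxycycline-inducible RGS4 · Reagent – ECmax carbachol challenge · Times – compound preincubation 20 min at room temperature before agonist · Technique – Fluo4 fluorescence kinetic imaging of calcium · Measure – B score of integrated Fluo4 ratio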
RGS4 inh: inhibitors of human RGS4. B-score at 10 µM. 310,000 compounds, 0.45% hits. HEK293 M3R/RGS4 inducible, Fluo-4 calcium flux; stronger effect = higher value; triggered by carbachol at its EC20. P49798;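 active = B-score, a plate-corrected calcium signal, over three deviations above library mean, with baseline fluorescence within five deviations of library mean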;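 also: RGS4 expression induced by doxycycline in cells with stable M3 receptor; B-score is computed from the integrated fluorescence ratio over baseline after carbachol; higher B-score means a larger calcium signal and so more RGS4 inhibition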
Target sequence (P49798 whole entry, looked up): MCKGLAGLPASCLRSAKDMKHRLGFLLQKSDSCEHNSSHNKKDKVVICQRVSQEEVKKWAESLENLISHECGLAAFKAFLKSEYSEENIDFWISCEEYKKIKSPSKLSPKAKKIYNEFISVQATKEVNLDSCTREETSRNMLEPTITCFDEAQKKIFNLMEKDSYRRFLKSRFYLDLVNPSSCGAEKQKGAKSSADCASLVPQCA
MrgX1 antagonist: human MrgX1 receptor antagonism, primary screen | 310,000 compounds, 1.3% hits | B-score at 10 µM | Q96LB2 | AID 588676 | MRGX1-HEK293 calcium flux, Fluo-4, BAM8-22 antagonism; stronger effect = lower value;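 active = calcium-response B-score plate-corrected more than 3 library SD below zero, starting fluorescence within 5 deviations, no agonist response on first addition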;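 also: peak minus trough fluorescence over baseline after final BAM8-22 challenge near maximal dose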
MrgX1 ag: agonists of human MrgX1 receptor | Q96LB2 | 310,000 compounds, 0.44% hits | B-score at 10 µM | MrgX1-HEK293 cells, Fluo-4 calcium fluorescence, agonist mode; stronger effect = higher value;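 active = calcium response B-score plate-corrected fluorescence ratio at least 3 library SD, with starting fluorescence B-score inside 5 SD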
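Material – MrgX1-expressing HEK293 cells · Input – 15,000 cells seeded per well · Dosing – compound as first of three additions · Times – overnight seeding, then 1 h dark dye loading · Measured by – kinetic Fluo-4 NW fluorescence of intracellular calcium · Read-out – B-scored fluorescence response ratio · Benchmarks – positive and negative control wells on each plate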
RGS4 activ val: RGS4 activation, validation assay; inhibition, % at 10 µM; HEK293 M3R/RGS4 inducible, carbachol calcium flux Fluo4; shares compounds with RGS4 pot; 1,100 compounds, 89% hits; AID 602282;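 active = inhibition above 3 SD of the buffer control wells, cut at about 41% in these data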;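 also: signal is the integrated peak-minus-minimum Fluo4 fluorescence over baseline ratio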
M3R Ca counter: activity in cells without induced RGS4 expression. shares compounds with RGS4 pot. HEK293 M3R non-induced RGS4, Fluo4 calcium flux; after carbachol challenge at its EC90. inhibition, % at 10 µM. 1,100 compounds, 82% hits. AID 602283;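 active = inhibition exceeding 3 SD of buffer-only control wells, cut at about 26% in these data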;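 also: percent drop in integrated peak-minus-baseline over baseline Fluo4 ratio after carbachol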
The depositor's hits bear a star; i = inactive; x = no result given.

SMILES | MrgX1 PAM | RGS4 pot | RGS4 inh | MrgX1 antagonist | MrgX1 ag | RGS4 activ val | M3R Ca counter
CN(c1ccccc1)S(=O)(=O)c1cccc(C(=O)OCC(=O)NCc2ccco2)c1 | i | i | i | i | i | x | x
COc1ccc(CCn2c(N)c(C(=O)NCc3ccco3)c3nc4ccccc4nc32)cc1 | i | i | i | i | i | x | x
COc1ccc(N2CC(C(=O)OCC(=O)Nc3ccccc3C)CC2=O)cc1 (centres undefined) | i | i | i | i | i | x | x
COc1ccccc1C(=O)COC(=O)c1cc([N+](=O)[O-])ccc1N1CCOCC1 | i | i | i | i | i | x | x
COc1ccccc1/C=C/CN1CCC(n2nccc2NC(=O)CCc2ccccc2)CC1 | i | -8.2* | i | i | i | 61* | 84*
Cc1cc(=O)n2c3ccccc3n(CC(O)CN3CCN(Cc4ccccc4)CC3)c2c1C#N (centres undefined) | i | -10* | i | i | i | 74* | 43*
CN(C)CCC(O)(c1ccccc1)c1ccccc1 | i | i | i | i | i | x | x
Cc1ccc(SC(C)C(=O)NCc2ccncc2)cc1 (centres undefined) | i | i | i | i | i | x | x
O=C(O)/C=C/C(=O)Nc1c(F)cccc1F | i | i | i | i | i | x | x
Cc1cc2c(s1)Nc1ccccc1N=C2N1CCN(C)CC1 | i | -9.5* | i | i | i | 91* | 85*
CCN(CC)CCNC(=O)c1ccc(NC(C)=O)cc1 | i | i | i | i | i | x | x
CC1(c2ccc([N+](=O)[O-])cc2)NC(=O)N(CC(=O)c2ccc3c(c2)OCO3)C1=O (centres undefined) | i | i | i | i | i | x | x
Cc1ccc(N/N=C(/Sc2nnnn2-c2ccccc2)C(=O)c2ccccc2)cc1 | i | -16* | i | i | i | 0 | 0
CCCCNc1c(-c2ccc(OC)c(Sc3ccc(OC)cc3)c2)nc2ccccn12 | i | -11* | i | i | i | 91* | 71*
CCOC(=O)c1c(NC(=O)Cc2ccccc2)sc2c1CCN(CC)C2 | i | i | i | i | i | x | x
COC(=O)Cn1c(=O)n(CCc2ccccc2)c(=O)c2c3c(sc21)CCCC3 | i | -7.8* | i | i | i | 92* | 89*
O=C(Nc1ccc2c(c1)ncn2C1CCCCC1)c1ccco1 | i | i | i | i | i | x | x
CC(Oc1ccc([N+](=O)[O-])cc1Cl)C(=O)Nc1ccc(C(N)=O)cc1 (centres undefined) | i | i | i | i | i | x | x
COC(=O)c1ccc(C(=O)OC)c(NC(=S)N2CCC(C(N)=O)CC2)c1 | i | i | i | i | i | x | x
c1ccc(-c2nnc(N3CCN(c4ccccn4)CC3)c3ccccc23)cc1 | i | -8* | i | i | i | 92* | 79*
c1ccc(COc2ccc(OCCCN3CCCC3)cc2)cc1 | i | -11* | i | i | i | 94* | 57*
CC(C)(C)c1cc(-c2csc(Nc3ccccc3)[n+]2Cc2ccc(C(=O)O)cc2)cc(C(C)(C)C)c1O | i | -11* | i | -9.5* | i | 94* | 97*
CN1CCCC(C#CC(O)(c2ccccc2)c2ccccc2)C1 (centres undefined) | i | -11* | i | i | i | 94* | 92*
CCn1c(SCC(=O)Nc2ccc(OC)cc2)nc2c(c1=O)SCC2 | i | i | i | i | i | x | x
CCCNC(=O)CSc1nnc(-c2ccc(F)cc2)o1 | i | i | i | i | i | x | x
CCOc1ccc(-c2nnc3n2N=C(c2ccc(OC)cc2)CS3)cc1 | i | i | i | i | i | x | x

Screens as filed in PubChem.
